Experimental data published in ChEMBL document CHEMBL2176925, “Novel ¹⁸F-labeled benzoxazole derivatives as potential positron emission tomography probes for imaging of cerebral β-amyloid plaques in Alzheimer's disease” (J Med Chem, 2012).
pKi: −log10 of the molar value. Active and inactive are the calls of the source. The rule behind the calls is not given here.

Columns and labels:
[1] = Displacement of [125I]TZDM from amyloid beta (1 to 40) fibrils
[2] = test system: Brain; assay: Drug uptake in iv dosed ICR mouse brain; assay type: ADME, organism-based; conditions: in vivo
[3] = target: Amyloid-beta precursor protein (Homo sapiens) (UniProt P05067); assay: Binding affinity to amyloid beta plaques in […] brain at 370 kBq/100 ul after 1 hr by immunohistochemical staining method; conditions: tested as the 18F-labelled form
Summary of the method: (§1)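 In vitro autoradiography on paraffin sections. Mouse: Tg C57BL6 APPswe/PSEN1 and wild-type, both 12 months old. Human: AD (person) and normal (person). Sections were deparaffinized through xylene and graded ethanol, held in PBS (0.2 M, pH 7.4) for 30 min, then incubated with tracer (370 kBq/100 μL) for 1 h at room temperature. Washes were 50% ethanol then water. Plates were exposed overnight. Plaques were confirmed by thioflavin-S or monoclonal Aβ1-42 antibody immunostaining.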

[4] = target: Amyloid-beta precursor protein (Homo sapiens) (UniProt P05067); assay: Binding affinity to amyloid beta plaques in […] brain at 370 kBq/100 ul after 1 hr by autoradiographic analysis; conditions: tested as the 18F-labelled form; summary of the method: as §1
[5] = species on record: Mus musculus; assay: Binding affinity to amyloid beta plaques in transgenic C57BL6 mouse brain expressing APP Swedish mutant/PSEN1 at 370 kBq/100 ul after 1 hr by thioflavinS-staining method; assay type: tissue-based; conditions: tested as the 18F-labelled form; summary of the method: as §1
[6] = species on record: Mus musculus; assay: Binding affinity to amyloid beta plaques in transgenic C57BL6 mouse brain expressing APP Swedish mutant/PSEN1 at 370 kBq/100 ul after 1 hr by autoradiographic analysis; assay type: tissue-based; conditions: tested as the 18F-labelled form; summary of the method: as §1
[7] = Displacement of [125I]IMPY from amyloid beta (1 to 42) fibrils after 2 hrs by gamma-counting analysis
Summary of the method: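 Competition binding with aggregated Aβ1-42 fibrils (60 nM final) and [125I]IMPY. Inhibitors were tested at 10⁻⁵–10⁻¹⁰ M (in ethanol) in 0.2 M PBS, pH 7.4, 1 mL, for 2 h at 37 °C with shaking. Nonspecific binding was defined with 1 μM IMPY. Bound ligand was collected by GF/B filtration and γ-counted. Ki was derived from IC50 via Cheng–Prusoff.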

[8] = test system: Mus musculus; assay: Binding affinity to amyloid beta plaque in transgenic C57BL6 mouse hippocampus expressing APP Swedish mutant at 40.7 MBq, iv after 30 mins by thioflavinS-staining method; assay type: functional, organism-based; parameters: dose or concentration left out as unconfirmed; conditions: tested as the 18F-labelled form
Summary of the method: (§2)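 Ex vivo: Tg2576 (C57BL6, APPsw) mice, 18 months old, and age-matched wild-type mice. Each received 40.7 MBq of tracer in 100 μL saline with 5% EtOH iv via the femoral vein and was decapitated 30 min later. Brains were frozen in dry ice and cut into 20 μm sections. Sections were exposed to an imaging plate for 8 h, then the same sections were stained with thioflavin-S.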

[9] = test system: Mus musculus; assay: Binding affinity to amyloid beta plaque in transgenic C57BL6 mouse cortex expressing APP Swedish mutant at 40.7 MBq, iv after 30 mins by thioflavinS-staining method; assay type: functional, organism-based; parameters: dose or concentration left out as unconfirmed; conditions: tested as the 18F-labelled form; summary of the method: as §2
[10] = test system: Mus musculus; assay: Binding affinity to amyloid beta plaque in transgenic C57BL6 mouse hippocampus expressing APP Swedish mutant/PSEN1 at 40.7 MBq, iv after 30 mins by autoradiographic analysis; assay type: functional, organism-based; conditions: 40.7 M, tested as the 18F-labelled form
[11] = test system: Mus musculus; assay: Binding affinity to amyloid beta plaque in transgenic C57BL6 mouse cortex expressing APP Swedish mutant/PSEN1 at 40.7 MBq, iv after 30 mins by autoradiographic analysis; assay type: functional, organism-based; conditions: 40.7 M, tested as the 18F-labelled form
[12] = n-Octanol-PBS buffer partition coefficient, log D of the compound at 370 kBq after 3 mins at pH 7.4; assay type: physicochemical
Summary of the method: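 For log D, tubes containing n-octanol and PBS were vortexed 3 min at room temperature and centrifuged 5 min at 3000 rpm. Weighed samples of the octanol (100 μL) and buffer (500 μL) layers were counted. Log D is the log of the ratio of counts per gram, octanol to PBS.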

[13] = test system: Brain; assay: Ratio of drug uptake in brain at 2 mins to drug uptake in brain at 60 mins in ddY mouse at 370 kBq/100 ul, iv; assay type: ADME, organism-based; conditions: in vivo
Summary of the method: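 Tail-vein injection of 370 kBq/100 μL (saline, 5% EtOH) into male ddY mice (5 weeks, 20−22 g, n = 5). Brain excised at 2 and 60 min, weighed and γ-counted against diluted injectate. Uptake is %ID/g, and the ratio is brain at 2 min divided by brain at 60 min.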

[14] = test system: Brain; assay: Drug uptake in ddY mouse brain at 370 kBq/100 ul, iv at 60 mins by gamma-counting analysis; assay type: ADME, organism-based; conditions: in vivo, 1 h
Summary of the method: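 Normal male ddY mice (5 weeks, 20−22 g, n = 5) received 370 kBq of tracer in 100 μL saline with 5% EtOH via tail vein. Mice were sacrificed at set times after injection, and organs were excised, weighed and γ-counted against diluted injectate aliquots. Values are %ID per gram, except stomach and intestine as %ID per organ, given as mean ± SD of 5 mice.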

[15] = test system: Brain; assay: Drug uptake in ddY mouse brain at 370 kBq/100 ul, iv assessed per organ at 60 mins by gamma-counting analysis; assay type: ADME, organism-based; conditions: in vivo, 1 h
[16] = test system: Brain; assay: Drug uptake in ddY mouse brain at 370 kBq/100 ul, iv assessed per organ at 2 mins by gamma-counting analysis; assay type: ADME, organism-based; conditions: in vivo

Amyloid-beta precursor protein (Homo sapiens), sequence (P05067 whole entry): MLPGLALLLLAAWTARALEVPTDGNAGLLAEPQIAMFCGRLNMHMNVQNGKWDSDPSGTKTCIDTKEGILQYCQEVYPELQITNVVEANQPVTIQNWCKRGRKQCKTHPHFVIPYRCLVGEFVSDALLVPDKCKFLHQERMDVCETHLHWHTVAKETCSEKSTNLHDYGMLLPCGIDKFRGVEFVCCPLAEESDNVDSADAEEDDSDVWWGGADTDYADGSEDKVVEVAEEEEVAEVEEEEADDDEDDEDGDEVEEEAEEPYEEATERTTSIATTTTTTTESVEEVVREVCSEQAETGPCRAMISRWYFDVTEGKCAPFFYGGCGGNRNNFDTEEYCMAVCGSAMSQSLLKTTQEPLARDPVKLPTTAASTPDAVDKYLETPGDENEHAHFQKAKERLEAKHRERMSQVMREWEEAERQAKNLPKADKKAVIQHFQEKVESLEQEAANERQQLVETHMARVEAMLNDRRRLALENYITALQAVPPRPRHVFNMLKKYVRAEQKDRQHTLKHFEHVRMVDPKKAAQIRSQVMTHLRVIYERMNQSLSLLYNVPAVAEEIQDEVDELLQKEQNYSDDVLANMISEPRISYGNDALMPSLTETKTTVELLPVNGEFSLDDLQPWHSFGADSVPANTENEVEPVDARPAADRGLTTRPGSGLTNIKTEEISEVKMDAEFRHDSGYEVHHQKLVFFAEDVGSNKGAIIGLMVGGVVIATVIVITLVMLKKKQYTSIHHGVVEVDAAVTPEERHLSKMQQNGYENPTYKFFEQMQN

Compound | pKi [1] | Drug uptake [2] [%ID] | pKi [7] | logD at 0.05 h [12] | Ratio [13] | other results
CNc1ccc(-c2nc3cc(OCCOCCOCCF)ccc3o2)cc1 |  |  | 8.03 |  |  | Activity [3]: Active; Activity [4]: Active; Activity [5]: Active; Activity [6]: Active; Activity [8]: Active; Activity [9]: Active; Activity [10]: Active; Activity [11]: Active
CNc1ccc(-c2cc3cc(OCCOCCOCC[18F])ccc3o2)cn1 |  |  | 8.62 | 3.11 | 2.34 | 
CN(C)c1ccc(-c2nc3cc(OCCOCCOCCF)ccc3o2)cc1 |  |  | 8.41 |  |  | Activity [3]: Active; Activity [4]: Active; Activity [5]: Active; Activity [6]: Active; Activity [8]: Active; Activity [9]: Active; Activity [10]: Active; Activity [11]: Active
CNc1ccc(-c2cc3cc(OCCOCCOCC[18F])ccc3o2)cc1 |  |  | 8.41 | 3.73 | 2.11 | 
CN(C)c1ccc(-c2cc3cc(OCCOCCOCC[18F])ccc3o2)cc1 |  |  | 8.70 | 2.94 | 1.03 | 
CNc1ccc(/C=C/c2ccc(OCCOCCOCC[18F])nc2)cc1 [FLORBETAPIR F 18] |  |  | 8.54 |  | 3.9 | Drug uptake [14]: 1.88 % ID/g
CN(C)c1ccc(-c2cc3cc(OCCOCCOCC[18F])ccc3o2)cn1 |  |  | 9.00 | 2.32 | 2.11 | 

Now from value to molecule, other results behind:

pKi [1] | Drug uptake [2] [%ID] | pKi [7] | logD at 0.05 h [12] | Ratio [13] | Compound | other results
9.40 | < 1.5 |  |  |  | CN(C)c1ccc(-c2cc3cc([125I])ccc3o2)cc1 | 
9.40 | < 1.5 |  |  |  | CN(C)c1ccc(-c2cc3ccc([125I])cc3o2)cc1 | 
9.40 | < 1.5 |  |  |  | CNc1ccc(-c2cc3cc([125I])ccc3o2)cc1 | 
9.40 | < 1.5 |  |  |  | Oc1ccc(-c2cc3cc([125I])ccc3o2)cc1 | 
9.10 |  | 9.10 | 2.09 | 1.13 | CN(C)c1ccc(-c2nc3ccc([125I])cc3o2)cc1 | Drug uptake [15]: 1.26 %ID; Drug uptake [16]: 1.43 %ID
